Tested on: Fibroblast
Test: Multiplex assay against human fibroblast
Assay type: toxicity, cell-based
In short: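 Four dyes were applied at seeding to live cells: Hoechst33342, BioTracker Green Microtubule Cytoskeleton Dye, MitoTracker Red and Annexin V Alexa Fluor 680. Imaging after compound addition used a CQ1 microscope at 37°C and 5% CO2. CellPathfinder machine-learning gating then sorted cells into Hoechst high-intensity objects or normal cells, normal cells into healthy, pyknosed or fragmented nuclei, and pyknosed cells into mitotic or apoptotic, with tubulin, mitochondrial-mass and membrane-permeability phenotypes given as per cents of healthy-nucleus cells.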

[1] = 12 h, 1 µM, compound concentration 1 uM, replicate 1
[2] = 12 h, 1 µM, compound concentration 1 uM, replicate 2
[3] = 12 h, 10 µM, compound concentration 10 uM, replicate 1
[4] = 12 h, 10 µM, compound concentration 10 uM, replicate 2
[5] = 24 h, 1 µM, compound concentration 1 uM, replicate 1
[6] = 24 h, 1 µM, compound concentration 1 uM, replicate 2
[7] = 24 h, 10 µM, compound concentration 10 uM, replicate 1
[8] = 24 h, 10 µM, compound concentration 10 uM, replicate 2
[9] = 48 h, 1 µM, compound concentration 1 uM, replicate 1
[10] = 48 h, 1 µM, compound concentration 1 uM, replicate 2
[11] = 48 h, 10 µM, compound concentration 10 uM, replicate 1
[12] = 48 h, 10 µM, compound concentration 10 uM, replicate 2

CN(C)C(=O)Cn1cc(-c2ccc(-c3cncc4ccccc34)cc2)cn1
Population Apoptotic (%) [1]: 47% | Population Fragmented Nuclei (%) [1]: 10% | Population Healthy Nuclei (%) [1]: 72% | Population Hoechst High Intensity Objects (%) [1]: 0% | Population Membrane Permeable-Phenotype (%) [1]: 0% | Population Mitochondria Different-Phenotype (%) [1]: 5% | Population Mitotic Cells (%) [1]: 52% | Population Normal (%) [1]: 100% | Population Pyknosed Nuclei (%) [1]: 16% | Population Tubulin-Different-Phenotype (%) [1]: 31% | Total Cell Count [1]: 139 | Population Apoptotic (%) [2]: 32% | Population Fragmented Nuclei (%) [2]: 33% | Population Healthy Nuclei (%) [2]: 46% | Population Hoechst High Intensity Objects (%) [2]: 5% | Population Membrane Permeable-Phenotype (%) [2]: 5% | Population Mitochondria Different-Phenotype (%) [2]: 2% | Population Mitotic Cells (%) [2]: 67% | Population Normal (%) [2]: 94% | Population Pyknosed Nuclei (%) [2]: 20% | Population Tubulin-Different-Phenotype (%) [2]: 54% | Total Cell Count [2]: 161 | Population Apoptotic (%) [3]: 33% | Population Fragmented Nuclei (%) [3]: 13% | Population Healthy Nuclei (%) [3]: 69% | Population Hoechst High Intensity Objects (%) [3]: 4% | Population Membrane Permeable-Phenotype (%) [3]: 1% | Population Mitochondria Different-Phenotype (%) [3]: 12% | Population Mitotic Cells (%) [3]: 66% | Population Normal (%) [3]: 95% | Population Pyknosed Nuclei (%) [3]: 16% | Population Tubulin-Different-Phenotype (%) [3]: 52% | Total Cell Count [3]: 113 | Population Fragmented Nuclei (%) [4]: 40% | Population Healthy Nuclei (%) [4]: 42% | Population Hoechst High Intensity Objects (%) [4]: 9% | Population Membrane Permeable-Phenotype (%) [4]: 18% | Population Mitochondria Different-Phenotype (%) [4]: 5% | Population Normal (%) [4]: 90% | Population Tubulin-Different-Phenotype (%) [4]: 81% | Total Cell Count [4]: 98 | Population Apoptotic (%) [5]: 47% | Population Fragmented Nuclei (%) [5]: 12% | Population Healthy Nuclei (%) [5]: 73% | Population Hoechst High Intensity Objects (%) [5]: 5% | Population Membrane Permeable-Phenotype (%) [5]: 0% | Population Mitochondria Different-Phenotype (%) [5]: 3% | Population Mitotic Cells (%) [5]: 52% | Population Normal (%) [5]: 94% | Population Pyknosed Nuclei (%) [5]: 14% | Population Tubulin-Different-Phenotype (%) [5]: 37% | Total Cell Count [5]: 137 | Population Apoptotic (%) [6]: 48% | Population Fragmented Nuclei (%) [6]: 40% | Population Healthy Nuclei (%) [6]: 38% | Population Membrane Permeable-Phenotype (%) [6]: 7% | Population Mitochondria Different-Phenotype (%) [6]: 5% | Population Mitotic Cells (%) [6]: 51% | Population Pyknosed Nuclei (%) [6]: 20% | Population Tubulin-Different-Phenotype (%) [6]: 61% | Total Cell Count [6]: 156 | Population Apoptotic (%) [7]: 50% | Population Fragmented Nuclei (%) [7]: 20% | Population Healthy Nuclei (%) [7]: 62% | Population Hoechst High Intensity Objects (%) [7]: 8% | Population Membrane Permeable-Phenotype (%) [7]: 0% | Population Mitochondria Different-Phenotype (%) [7]: 12% | Population Mitotic Cells (%) [7]: 50% | Population Normal (%) [7]: 91% | Population Pyknosed Nuclei (%) [7]: 17% | Population Tubulin-Different-Phenotype (%) [7]: 59% | Total Cell Count [7]: 113 | Population Apoptotic (%) [8]: 41% | Population Fragmented Nuclei (%) [8]: 41% | Population Healthy Nuclei (%) [8]: 43% | Population Hoechst High Intensity Objects (%) [8]: 5% | Population Membrane Permeable-Phenotype (%) [8]: 11% | Population Mitochondria Different-Phenotype (%) [8]: 8% | Population Mitotic Cells (%) [8]: 58% | Population Normal (%) [8]: 94% | Population Pyknosed Nuclei (%) [8]: 15% | Population Tubulin-Different-Phenotype (%) [8]: 85% | Total Cell Count [8]: 85 | Population Apoptotic (%) [9]: 76% | Population Fragmented Nuclei (%) [9]: 21% | Population Healthy Nuclei (%) [9]: 65% | Population Hoechst High Intensity Objects (%) [9]: 6% | Population Membrane Permeable-Phenotype (%) [9]: 3% | Population Mitochondria Different-Phenotype (%) [9]: 8% | Population Mitotic Cells (%) [9]: 23% | Population Normal (%) [9]: 93% | Population Pyknosed Nuclei (%) [9]: 12% | Population Tubulin-Different-Phenotype (%) [9]: 57% | Total Cell Count [9]: 144 | Population Apoptotic (%) [10]: 44% | Population Fragmented Nuclei (%) [10]: 36% | Population Healthy Nuclei (%) [10]: 40% | Population Hoechst High Intensity Objects (%) [10]: 7% | Population Membrane Permeable-Phenotype (%) [10]: 5% | Population Mitochondria Different-Phenotype (%) [10]: 7% | Population Mitotic Cells (%) [10]: 55% | Population Normal (%) [10]: 92% | Population Pyknosed Nuclei (%) [10]: 22% | Population Tubulin-Different-Phenotype (%) [10]: 77% | Total Cell Count [10]: 141 | Population Apoptotic (%) [11]: 72% | Population Fragmented Nuclei (%) [11]: 24% | Population Healthy Nuclei (%) [11]: 54% | Population Hoechst High Intensity Objects (%) [11]: 9% | Population Membrane Permeable-Phenotype (%) [11]: 0% | Population Mitochondria Different-Phenotype (%) [11]: 20% | Population Mitotic Cells (%) [11]: 27% | Population Normal (%) [11]: 90% | Population Pyknosed Nuclei (%) [11]: 20% | Population Tubulin-Different-Phenotype (%) [11]: 55% | Total Cell Count [11]: 117 | Population Apoptotic (%) [12]: 12% | Population Fragmented Nuclei (%) [12]: 47% | Population Healthy Nuclei (%) [12]: 44% | Population Hoechst High Intensity Objects (%) [12]: 0% | Population Membrane Permeable-Phenotype (%) [12]: 8% | Population Mitochondria Different-Phenotype (%) [12]: 13% | Population Mitotic Cells (%) [12]: 87% | Population Normal (%) [12]: 99% | Population Pyknosed Nuclei (%) [12]: 7% | Population Tubulin-Different-Phenotype (%) [12]: 73% | Total Cell Count [12]: 102

Reference: ChEMBL document CHEMBL5058577, “EUbOPEN Chemogenomics Library 2 (Multiplex)” (2022)
